Assay results as given in ChEMBL document CHEMBL1150299, “Design, synthesis, and application of novel triclosan prodrugs as potential antimalarial and antibacterial agents” (Bioorg Med Chem, 2008).
≈ marks a conversion by molar mass, not a printed value.

Experiments:
[1] = system: Escherichia coli; assay: Stability assessed as half life of prodrug disappearance in Escherichia coli culture; assay type: ADME, organism-based; details: in vivo
In short: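 E. coli cultures exposed to prodrug for 0, 2, 5, 10 and 20 min, then pelleted at 4 °C, washed in LB and resuspended in 50 mM Tris pH 7.5. Extracts cleaned by solid-phase extraction with methanol elution, then run on C18 reverse-phase FPLC with isocratic acetonitrile and UV detection at 230 nm. Half-life taken from prodrug disappearance.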

[2] = system: Plasmodium falciparum; assay: Antimalarial activity against chloroquine-sensitive Plasmodium falciparum FCK2; assay type: functional, organism-based
[3] = system: Escherichia coli; assay: Antibacterial activity against wild type Escherichia coli K12 after 12 hrs by microdilution method; assay type: functional, organism-based; details: K12, 12 h
In short: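 Wild-type K12 grown in LB to mid-log, diluted 100-fold; 100 µl used to inoculate tubes of 10 mL LB containing inhibitor (stocks about 10 mM in DMSO). IC50 is the mean of at least three sets; values are means ± SD of at least three experiments in duplicate.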

[4] = Stability at -10 to 40 degC after 24 hrs by FPLC assay; assay type: physicochemical
In short: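 Prodrugs held in Luria Broth (pH 7.2) for 24 h at temperatures between -10 and 40 °C. Release of triclosan monitored by FPLC with UV detection.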

[5] = system: Plasmodium falciparum; assay: Stability assessed as half life of prodrug disappearance in Plasmodium falciparum culture; assay type: ADME, organism-based; details: in vivo
In short: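 Synchronized young-trophozoite cultures treated with prodrug for 0, 0.5, 3, 6, 12, 18, 24 and 36 h. Parasites isolated into PBS, processed by solid-phase extraction, then analysed by C18 reverse-phase FPLC with absorbance at 230 nm. Half-life derived from loss of the prodrug peak.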

Row | t1/2 [1] [min] | IC50 [2] [nM] | MIC [2] [µM] | IC50 [3] [nM] | MIC [3] [µM] | Stability [4] | t1/2 [5] [min] | Structure (SMILES)
1 | 12 | 6700 | 27.9 (≈ 10.8 µg/mL) | 220 | 0.6 (≈ 0.233 µg/mL) | Stable | – | NC(=O)CCC(=O)Oc1cc(Cl)ccc1Oc1ccc(Cl)cc1Cl
2 | 9 | 520 | 4.8 (≈ 1.94 µg/mL) | 330 | 0.75 (≈ 0.303 µg/mL) | Stable | 570 | O=C(O)CCCC(=O)Oc1cc(Cl)ccc1Oc1ccc(Cl)cc1Cl
3 | – | 1150 | 9.7 (≈ 3.83 µg/mL) | 3100 | 9 (≈ 3.55 µg/mL) | Stable | – | O=C(Oc1cc(Cl)ccc1Oc1ccc(Cl)cc1Cl)c1cccnc1
4 | – | 2070 | 13.7 | 3600 | 10.2 | Stable | – | C[n+]1cccc(C(=O)Oc2cc(Cl)ccc2Oc2ccc(Cl)cc2Cl)c1.[Cl-]
5 | 6 | 620 | 7.9 (≈ 3.75 µg/mL) | 260 | 0.55 (≈ 0.261 µg/mL) | Stable | 567 | CN(C)CCOC(=O)CCCC(=O)Oc1cc(Cl)ccc1Oc1ccc(Cl)cc1Cl
6 | 8 | 3020 | 19.7 | 420 | 1 | Stable | – | C[N+](C)(C)CCOC(=O)CCCC(=O)Oc1cc(Cl)ccc1Oc1ccc(Cl)cc1Cl.[Cl-]
7 | – | 680 | 6.2 (≈ 2.4 µg/mL) | 77000 | – | Stable | 572 | CC(=O)CCC(=O)Oc1cc(Cl)ccc1Oc1ccc(Cl)cc1Cl
8 | – | 8900 | 33.8 (≈ 12.6 µg/mL) | 140000 | – | Stable | – | CCCCC(=O)Oc1cc(Cl)ccc1Oc1ccc(Cl)cc1Cl

Row | Structure (SMILES) | t1/2 [1] [min] | IC50 [2] [nM] | MIC [2] [µM] | IC50 [3] [nM] | MIC [3] [µM] | Stability [4] | t1/2 [5] [min]
9 | Oc1cc(Cl)ccc1Oc1ccc(Cl)cc1Cl [TRICLOSAN] | – | 2290 | 17.6 (≈ 5.1 µg/mL) | 750 | 1 (≈ 0.29 µg/mL) | Stable | –
